Test results: publication PMC2989669 (Bioorganic & medicinal chemistry letters, 2010)

What was measured:
MIF-CD74 binding = target: T1, MIF-CD74 binding (Homo sapiens, UniProt P14174); assay: MIF-CD74 binding assay; settings: for IC50 or max % inhib CD74 (result in words): MIF-CD74 binding assay
T1 sequence (P14174 2-115 limits assumed): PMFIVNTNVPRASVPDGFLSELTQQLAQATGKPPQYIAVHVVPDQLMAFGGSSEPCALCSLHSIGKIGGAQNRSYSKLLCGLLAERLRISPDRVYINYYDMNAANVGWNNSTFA

human MIF = target: T2, human MIF (Homo sapiens, UniProt P14174); assay: MIF tautomerase assay using 4-hydroxyphenylpyruvate; format: biochemical; settings: for IC50 or max % inhib 4-HPP (result in words): tautomerase assay
T2 sequence (P14174 2-115 limits assumed): T1 sequence (P14174 2-115 limits assumed)
How it was run: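 Recombinant human MIF; tautomerase activity measured with 4-hydroxyphenylpyruvate (4-HPP) as substrate. Test compounds were run from 1 nM to 1 mM. IC50 was reported. Where inhibition plateaued below 50%, the maximum percent inhibition was reported instead.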

[1] = test system: MIF-dependent ERK1/2 phosphorylation; assay: MIF-dependent ERK1/2 phosphorylation in human fibroblasts; format: cell-based; settings: human primary fibroblasts, MIF […] trimer, compound 8 nM, 30 min
MIF tautomerase = settings: cited from earlier work

For `Oc1ccc(-c2cn(Cc3ccccc3)nn2)cc1` [3a], which IC50 (MIF-CD74 binding) is on record?
The IC50 was over 1 mM.

With `Cc1ccccc1Cn1cc(-c2ccc(O)cc2)nn1` [3b] as the compound, how does the IC50 (MIF-CD74 binding) read?
The IC50 was over 1 mM.

Which IC50 (MIF-CD74 binding) does the source give for `Cc1cccc(Cn2cc(-c3ccc(O)cc3)nn2)c1` [3c] here?
The IC50 was over 1 mM.

For `COc1ccccc1Cn1cc(-c2ccc(O)cc2)nn1` [3d], which “IC50 or max % inhib CD74 (result in words)” value (MIF-CD74 binding) is on record?
The value was “Agon”.

What about the “IC50 or max % inhib 4-HPP (result in words)” value (human MIF) of the same compound?
Its value is “Agon”.

What about the “effect on MIF-dependent ERK1/2 phosphorylation” value [1] of the same compound?
The value was “enhances ERK1/2 phosphorylation”.

Which IC50 (MIF-CD74 binding) does the source give for `COc1ccc(Cn2cc(-c3ccc(O)cc3)nn2)cc1` [3f] here?
The IC50 was over 1 mM.

What does the source list for `COc1cccc(Cn2cc(-c3ccc(O)cc3)nn2)c1OC` [3g]?
IC50 (MIF-CD74 binding): ~0.001 mM; IC50 (human MIF): ~1 µM; effect on MIF-dependent ERK1/2 phosphorylation [1]: strongly inhibits

Which IC50 (MIF-CD74 binding) does the source give for `COC(=O)c1cccc(Cn2cc(-c3ccc(O)cc3)nn2)c1` [3h] here?
Its IC50 is about 0.001 mM.

What about the IC50 (human MIF) of the same compound?
Its IC50 is about 1 µM.

With `O=C(O)c1cccc(Cn2cc(-c3ccc(O)cc3)nn2)c1` [3i] as the compound, how does the IC50 (MIF-CD74 binding) read?
The IC50 was over 1 mM.

Which results are given for `Oc1ccc(-n2cc(Cc3cccc(O)c3)nn2)cc1` [4d]?
IC50 (MIF-CD74 binding): > 1 mM; IC50 (human MIF): > 1000 µM

For `COc1cccc(Cc2cn(-c3ccc(O)cc3)nn2)c1OC` [4i], which IC50 (MIF-CD74 binding) is on record?
The IC50 was over 1 mM.

What does the source list for `Oc1ccc(-n2cc(-c3cccnc3)nn2)cc1` [5a]?
IC50 or max % inhib CD74 (result in words) (MIF-CD74 binding): Agon; IC50 or max % inhib 4-HPP (result in words) (human MIF): Agon; effect on MIF-dependent ERK1/2 phosphorylation [1]: enhances ERK1/2 phosphorylation

With `Oc1ccc(-n2cc(-c3cccc4ccccc34)nn2)cc1` [5b] as the compound, how does the IC50 (MIF-CD74 binding) read?
The IC50 was over 1 mM.

With `Oc1ccc(-n2cc(-c3cncc4ccccc34)nn2)cc1` [5c] as the compound, how does the “IC50 or max % inhib CD74 (result in words)” value (MIF-CD74 binding) read?
Its value is “Agon”.

What about the “IC50 or max % inhib 4-HPP (result in words)” value (human MIF) of the same compound?
The value was “Agon”.

And the “effect on MIF-dependent ERK1/2 phosphorylation” value [1]?
Its value is “enhances ERK1/2 phosphorylation”.

With `CCOC(=O)c1cc2ccc(O)cc2oc1=O` [compound 1] as the compound, how does the “tautomerase inhibition (reported potency)” value (MIF tautomerase) read?
Its value is 7 µM.

With `COC(=O)CC1CC(c2ccc(O)cc2)=NO1` (stereo not shown) [compound 2] as the compound, how does the “tautomerase inhibition (reported potency)” value (MIF tautomerase) read?
Its value is 7 µM.
